Results taken from ChEMBL document CHEMBL4251576, “Synthesis and biological evaluation of curcumin inspired imidazo[1,2-a]pyridine analogues as tubulin polymerization inhibitors” (Eur J Med Chem, 2018).
Where a name gives a salt, the structure may show the parent alone.

Columns and labels:
PC-3 [1] = assay: Cytotoxicity against human PC3 cells assessed as inhibition of cell viability after 48 hrs by MTT assay; assay type: functional, cell-based; settings: PC-3, 48 h
Procedure, shortened: (§1)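 Cells were seeded at 2.5‒5 x 10^3 per well in DMEM or RPMI with 10% FBS and grown 24 h at 37 °C under CO2. Compounds diluted in medium were added alongside vehicle control for 48 h. MTT (0.5 mg/mL) was added for 4 h, formazan dissolved in DMSO and absorbance read at 570 nm. IC50 is the concentration giving 50% loss of viability; mean ± SD of three experiments, each in triplicate.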

DU-145 [2] = assay: Cytotoxicity against human DU145 cells assessed as inhibition of cell viability after 48 hrs by MTT assay; assay type: functional, cell-based; settings: DU-145, 48 h; procedure, shortened: as §1
NCI-H460 [3] = assay: Potency index, ratio of curcumin IC50 to test compound IC50 for human NCI-H460 cells; assay type: functional
DU-145 [4] = assay: Potency index, ratio of curcumin IC50 to test compound IC50 for human DU145 cells; assay type: functional
PC-3 [5] = assay: Potency index, ratio of curcumin IC50 to test compound IC50 for human PC3 cells; assay type: functional
HeLa = assay: Cytotoxicity against human HeLa cells assessed as inhibition of cell viability after 48 hrs by MTT assay; assay type: functional, cell-based; procedure, shortened: as §1
HGC-27 = assay: Cytotoxicity against human HGC27 cells assessed as inhibition of cell viability after 48 hrs by MTT assay; assay type: functional, cell-based; settings: HGC-27, 48 h; procedure, shortened: as §1
4T1 = assay: Cytotoxicity against mouse 4T1 cells assessed as inhibition of cell viability after 48 hrs by MTT assay; assay type: functional, cell-based; settings: 4T1, 48 h; procedure, shortened: as §1
NCI-H460 [6] = assay: Cytotoxicity against human NCI-H460 cells assessed as inhibition of cell viability after 48 hrs by MTT assay; assay type: functional, cell-based; settings: NCI-H460, 48 h; procedure, shortened: as §1

| Structure (SMILES) | IC50 (PC-3 [1]) [µM] | IC50 (DU-145 [2]) [µM] | Ratio IC50 (NCI-H460 [3]) | Ratio IC50 (DU-145 [4]) | Ratio IC50 (PC-3 [5]) | IC50 (HeLa) [µM] | IC50 (HGC-27) [µM] | IC50 (4T1) [µM] | IC50 (NCI-H460 [6]) [µM] |
| --- | --- | --- | --- | --- | --- | --- | --- | --- | --- |
| COc1ccc(OC)c(/C=C/C(=O)/C=C/c2nc3ccccn3c2-c2ccccc2)c1 | 3.03 | 3.38 | 4.3 | 9.8 | 6.1 | 5.51 | 7.08 | 3.38 | 4.01 |
| COc1ccc(-c2c(/C=C/C(=O)/C=C/c3cc(OC)ccc3OC)nc3ccccn23)cc1 | > 10 | > 10 | – | – | – | > 10 | > 10 | > 10 | > 10 |
| COc1ccc(-c2c(/C=C/C(=O)/C=C/c3ccc(OC)cc3OC)nc3ccccn23)cc1 | > 10 | > 10 | – | – | – | > 10 | > 10 | > 10 | > 10 |
| COc1ccc(/C=C/C(=O)/C=C/c2nc3ccccn3c2-c2ccc(F)c(F)c2)cc1OC | 5.43 | 4.87 | 5.7 | 6.8 | 3.4 | 5.58 | 3.38 | 3.45 | 3.01 |
| COc1ccc(/C=C/C(=O)/C=C/c2nc3ccccn3c2-c2ccc(F)c(F)c2)c(OC)c1 | 8.94 | 8.46 | 1.8 | 3.9 | 2.1 | 8.41 | 10.3 | 9.72 | 9.53 |
| COc1ccc(/C=C/C(=O)/C=C/c2nc3ccccn3c2-c2ccc(F)c(F)c2)cc1 | > 10 | > 10 | – | – | – | > 10 | > 10 | > 10 | > 10 |
| COc1cc(/C=C/C(=O)CC(=O)/C=C/c2ccc(O)c(OC)c2)ccc1O [CURCUMIN] | 18.7 | – | – | – | – | – | – | – | – |
| COc1cccc(-c2c(/C=C/C(=O)/C=C/c3ccc(OC)c(OC)c3)nc3ccccn23)c1 | > 10 | > 10 | – | – | – | > 10 | > 10 | > 10 | > 10 |
| COc1ccc(-c2c(/C=C/C(=O)/C=C/c3ccc(OC)c(OC)c3)nc3ccccn23)cc1 | 3.64 | 4 | 4 | 8.3 | 5.1 | 6.66 | 7.84 | 5.61 | 4.28 |
| COc1cc(OC)c(OC)cc1/C=C/C(=O)/C=C/c1nc2ccccn2c1-c1ccccc1 | 2.75 | 3.71 | 6 | 8.9 | 6.8 | 1.67 | 5.38 | 1.68 | 2.84 |
| COc1ccc(-c2c(/C=C/C(=O)/C=C/c3cc(OC)c(OC)cc3OC)nc3ccccn23)cc1 | 7.24 | 5.63 | 3.1 | 5.9 | 2.6 | 9.41 | 8.77 | 4.69 | 5.52 |
| COc1ccc(OC)c(/C=C/C(=O)/C=C/c2nc3ccccn3c2-c2ccc(F)c(F)c2)c1 | 2.84 | 4.19 | 5.5 | 7.9 | 6.6 | 4.93 | 6.35 | 3.27 | 3.11 |
| COc1cc(OC)c(/C=C/C(=O)/C=C/c2nc3ccccn3c2-c2ccccc2)c(OC)c1 | > 10 | > 10 | – | – | – | > 10 | > 10 | > 10 | > 10 |
| COc1ccc(/C=C/C(=O)/C=C/c2nc3ccccn3c2-c2ccccc2)cc1 | > 10 | > 10 | – | – | – | > 10 | > 10 | > 10 | > 10 |
| COc1cccc(-c2c(/C=C/C(=O)/C=C/c3cc(OC)ccc3OC)nc3ccccn23)c1 | > 10 | > 10 | – | – | – | > 10 | > 10 | > 10 | > 10 |
| COc1ccc(/C=C/C(=O)/C=C/c2nc3ccccn3c2-c2ccccc2)c(OC)c1 | > 10 | > 10 | – | – | – | > 10 | > 10 | > 10 | > 10 |
| COc1ccc(/C=C/C(=O)/C=C/c2nc3ccccn3c2-c2ccccc2)cc1OC | > 10 | > 10 | – | – | – | > 10 | > 10 | > 10 | > 10 |
| COc1ccc(/C=C/C(=O)/C=C/c2nc3ccccn3c2-c2ccc(OC)cc2)cc1 | > 10 | > 10 | – | – | – | > 10 | > 10 | > 10 | > 10 |
| COc1cccc(-c2c(/C=C/C(=O)/C=C/c3ccc(OC)cc3OC)nc3ccccn23)c1 | > 10 | > 10 | – | – | – | > 10 | > 10 | > 10 | > 10 |
| COc1ccc(/C=C/C(=O)/C=C/c2nc3ccccn3c2-c2cccc(OC)c2)cc1 | > 10 | > 10 | – | – | – | > 10 | > 10 | > 10 | > 10 |
| CC[C@]1(O)C[C@H]2CN(CCc3c([nH]c4ccccc34)[C@@](C(=O)OC)(c3cc4c(cc3OC)N(C=O)[C@H]3[C@@](O)(C(=O)OC)[C@H](OC(C)=O)[C@]5(CC)C=CCN6CC[C@]43[C@@H]65)C2)C1 [VINCRISTINE SULFATE] | – | 71.8 | – | – | – | – | – | – | – |
